Measured values from different studies.
Each line is one published result; the experiments were not run side by side.
Organism: Mycobacterium tuberculosis
Observed: microbial growth

`O=C1COCCN1c1ccc(CO[C@@H]2COc3nc([N+](=O)[O-])cn3C2)cc1F` has an MIC of 0.4 to 0.8 µg/mL (H37RV).
`CCCCCCC/C=C\C(O)C#CC#CC(=O)CCOC` (stereo not drawn) gave an MIC of greater than 60 µg/mL (resazurin; ATCC27294 H37RV; 7 days).
The MIC of `O=C(c1cc2c(F)cc(F)cc2[nH]1)N1CCN(C(=O)C23CC4CC(CC(C4)C2)C3)CC1` is reported as greater than 75 µM (resazurin; H37RV).
With `Cc1ccc(CN2CC[C@]34OC[C@H](C(C)C)N3C(=O)CC[C@@H]4C2)cc1` the MIC was 1.66 µM (H37RV).
`CCOC(=O)c1cc(-c2cccc(NC(=O)Nc3ccc(Cl)c(Cl)c3)c2)on1` gave an MIC of 1 µg/mL (ATCC27294 H37RV; 7 days).
`CC(C)[C@H]1CO[C@]23CCN(Cc4ccc(C(F)(F)F)cc4)C[C@H]2CCC(=O)N13` has an MIC of 0.16 µM (H37RV; 7 days).
For `O=[N+]([O-])c1ccc(/C(O)=C/C(=S)S)cc1`, the MIC was 7.8 µg/mL (H37RA).
`CC1CCC2(CC1)SC(C)C(=O)N2NC(=O)c1[nH]c2ccc(Cl)cc2c1-c1ccccc1` (stereo not drawn) gave an MIC of 1000 µM (ATCC27294 H37RV).
The MIC of `CO[C@H]1/C=C/O[C@@]2(C)Oc3c(C)c(O)c4c(O)c(c(/C=N/N5CCN(C)CC5)c(O)c4c3C2=O)NC(=O)/C(C)=C\C=C\[C@H](C)[C@H](O)[C@@H](C)[C@@H](O)[C@@H](C)[C@H](OC(C)=O)[C@@H]1C` is reported as 0.05 µg/mL (H37RV).
With `CO[C@H]1/C=C/O[C@@]2(C)Oc3c(C)c(O)c4c(O)c(c(/C=N/N5CCN(C)CC5)c(O)c4c3C2=O)NC(=O)/C(C)=C\C=C\[C@H](C)[C@H](O)[C@@H](C)[C@@H](O)[C@@H](C)[C@H](OC(C)=O)[C@@H]1C` the MIC was 0.003 µM (H37RV; 5 days).
`C[C@@H]1CN2c3c(cc4c(N5CC[C@@H](O)C5)noc4c3F)CC3(C(=O)NC(=O)NC3=O)[C@H]2[C@H](C)N1C#N` gave an MIC of 7.8 µM (H37RV).
For `CCCCCCNC(=S)Nc1cccc(-c2cc(C(=O)OC)no2)c1`, the MIC was 2 µg/mL (ATCC27294 H37RV; 7 days).
`O=C1C(=NNc2nc(-c3ccccc3)cs2)C(N=Cc2ccc(Cl)cc2)=NN1c1ccccc1` gave an MIC of 51.5 µM (resazurin; H37RV; 5 days).
For `NNC(=O)c1ccncc1`, the MIC was 0.05 µg/mL (resazurin; H37RA; 14 days).
`COC(=O)c1cc(-c2cccc(NC(=S)Nc3ccc(F)c(Cl)c3)c2)on1` has an MIC of 4 µg/mL (ATCC27294 H37RV; 7 days).
The MIC of `CC(C)=CCC/C(C)=C/COCCOC1C2CC3CC(C2)CC1C3` (stereo not drawn) is reported as 50 µg/mL.
For `C[C@@H]([C@H](N)C(=O)N[C@H](C(=O)O)[C@H]1O[C@@H](n2ccc(=O)[nH]c2=O)[C@H](O)[C@@H]1O)[C@H](O)c1ccc(O)cn1`, the MIC was greater than 50 µg/mL (H37RV; 14 days).
The MIC of `CC1SC2(CCCC2)N(NC(=O)c2[nH]c3ccc(Cl)cc3c2-c2ccccc2)C1=O` (stereo not drawn) is reported as 250 µM (ATCC27294 H37RV).
`O=C1C(=NNc2nc(-c3ccccc3)cs2)C(N=Cc2ccccc2)=NN1c1ccccc1` gave an MIC of 6.25 µg/mL (resazurin; H37RV).
`NNC(=O)c1ccncc1` has an MIC of 0.03 µg/mL (ATCC27294 H37RV; 7 days).
`C[C@@H]1CN(c2nc(=O)c3cc(C(F)(F)F)cc(C#N)c3s2)[C@@H](C)CN1CC1CCCCC1` gave an MIC of greater than 2 µM (resazurin; H37RV).
With `COC(=O)c1cc(-c2cccc(NC(=O)Nc3ccccc3)c2)on1` the MIC was 4 µg/mL (ATCC27294 H37RV; 7 days).
With `O=C1CC[C@@H]2CN(Cc3ccccc3)CC[C@@]23OC[C@H](C2CC2)N13` the MIC was 37 µM (H37RV).
With `Cc1cc(C)n(C(=O)c2ccc(-n3c(C)ccc3C)cc2)n1` the MIC was 8 µg/mL (broth dilution; H37RV; 21 days).
The MIC of `Nc1ccc(C(=O)O)c(O)c1` is reported as 0.125 µg/mL (broth dilution; H37RV).
`Cc1ccc(C)n1-c1ccc(-c2nnc(-c3ccccc3Cl)[nH]2)cc1` gave an MIC of 8 µg/mL (broth dilution; H37RV; 21 days).
The MIC of `O=C(Nc1cccc(-c2cc(C(=O)O)no2)c1)Nc1ccc(Cl)c(Cl)c1` is reported as 64 µg/mL (ATCC27294 H37RV; 7 days).
For `Cc1ccc(C)n1-c1ccc(-c2n[nH]c(=S)[nH]2)cc1`, the MIC was 2 µg/mL (broth dilution; H37RV; 21 days).
The MIC of `O=C1NN=C(N=Cc2ccccc2O)C1=NNn1c(-c2ccccc2)nc2ccccc2c1=O` is reported as 13.8 µM (resazurin; H37RV).
`Cc1ccc2nc(C)c(C(=O)NCc3cccc(S(F)(F)(F)(F)F)c3)n2c1` gave an MIC of 0.2 µM (H37RV; 5 days).
The MIC of `[H]/N=C(/N)N[C@H]1[C@H](O)[C@@H](O)[C@H](O[C@@H]2O[C@@H](C)[C@](O)(C=O)[C@H]2O[C@@H]2O[C@@H](CO)[C@H](O)[C@@H](O)[C@@H]2NC)[C@@H](N/C(N)=N\[H])[C@@H]1O` is reported as 1.1 µg/mL (H37RV).
For `CCOC(=O)c1nnn(-c2cccc(NC(=O)Nc3ccc(Cl)c(Cl)c3)c2)c1C`, the MIC was 16 µg/mL (ATCC27294 H37RV; 7 days).
`CC1CCCC2(C1)SC(C)C(=O)N2NC(=O)c1[nH]c2ccc(Cl)cc2c1-c1ccccc1` (stereo not drawn) gave an MIC of 500 µM (ATCC27294 H37RV).
`O=C1C(=NNc2nc(-c3ccccc3)cs2)C(N=Cc2ccc([N+](=O)[O-])cc2)=NN1c1ccccc1` gave an MIC of 25 µg/mL (resazurin; H37RV).
For `Cc1c(Cc2ccc(F)cc2F)c(=O)n2c([nH]c3ccccc32)c1C#N`, the MIC was 1 µg/mL (broth dilution; H37RV).
`C[C@@H]1CN(CC2CCCCC2)C[C@H](C)N1c1nc(=O)c2cc(C(F)(F)F)cc(C#N)c2s1` has an MIC of greater than 2 µM (resazurin; H37RV).
The MIC of `CCCCCCCCCCC[C@@H](C[C@@H]1OC(=O)[C@H]1CCCCCC)OC(=O)[C@H](CC(C)C)NC=O` is reported as 24 µg/mL (resazurin; H37RA).
With `N=C(N)Cc1ccc(NC(=O)c2ccc(C(=O)Nc3ccc(CC(=N)N)cc3)cc2)cc1` the MIC was 1 µg/mL (H37RV; 7 days).
With `CC1SC2(CCCCC2)N(NC(=O)c2[nH]c3ccc(Cl)cc3c2-c2ccccc2)C1=O` (stereo not drawn) the MIC was 250 µM (ATCC27294 H37RV).
For `CN[C@H](CC(C)C)C(=O)N[C@H]1C(=O)N[C@@H](CC(N)=O)C(=O)N[C@H]2C(=O)N[C@H]3C(=O)N[C@H](C(=O)N[C@H](C(=O)O)c4cc(O)cc(O)c4-c4cc3ccc4O)[C@H](O)c3ccc(c(Cl)c3)Oc3cc2cc(c3O[C@@H]2O[C@H](CO)[C@@H](O)[C@H](O)[C@H]2O[C@H]2C[C@](C)(N)[C@H](O)[C@H](C)O2)Oc2ccc(cc2Cl)[C@H]1O`, the MIC was 65 µg/mL (resazurin; H37RA; 14 days).
The MIC of `COC(=O)c1cc(-c2ccc(NC(=O)Nc3ccc(Cl)c(Cl)c3)cc2)on1` is reported as 0.5 µg/mL (ATCC27294 H37RV; 7 days).
The MIC of `O=C(CNS(=O)(=O)c1ccccc1[N+](=O)[O-])N1CCN(C(c2ccc(F)cc2)c2ccc(F)cc2)CC1` is reported as greater than 25 µg/mL (ATCC27294 H37RV).
